Rows were chosen to be rich in hits. Some 4% of all compounds tested hit in one or more screens of this group.
TAAR1 agonist – human TAAR1 agonists, primary screen, Fluo-8 calcium fluorescence, CHO RD-HGA16 cells; Trace amine-associated receptor 1 (Homo sapiens), Q96RJ0; vehicle wells 0%, saturating PEA agonist 100%; activation, % at 3 µM; 360,000 tested, 0.99% active;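 active = activation above the mean activation of all test compounds in the run plus 3 SD, cut at about 38% in these data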
Target sequence (Q96RJ0 whole entry, looked up): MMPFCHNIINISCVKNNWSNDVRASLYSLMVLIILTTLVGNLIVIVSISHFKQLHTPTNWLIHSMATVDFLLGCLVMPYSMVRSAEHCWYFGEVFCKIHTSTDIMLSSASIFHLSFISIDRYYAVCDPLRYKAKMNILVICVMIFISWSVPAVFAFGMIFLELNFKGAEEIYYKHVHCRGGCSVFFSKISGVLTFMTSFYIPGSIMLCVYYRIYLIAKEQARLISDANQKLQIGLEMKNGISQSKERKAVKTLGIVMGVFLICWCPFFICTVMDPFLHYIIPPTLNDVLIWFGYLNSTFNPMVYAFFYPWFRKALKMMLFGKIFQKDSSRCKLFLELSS
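System: CHO-derived RD-HGA16 cells with stable Gα16 and human TAAR1 / Times: 17-24 h plating, Fluo-8 75 min 37 °C, 30 min RT / Technique: calcium-sensitive Fluo-8 signal, excitation 470-495, emission 515-575 nm / Measure: % activation relative to PEA EC100 response / Benchmarks: DMSO and PEA EC100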
DAGLB inhibitor – DAGLB lipase inhibitors, primary screen, biochemical, fluorescence, HTS; 340,000 tested, 0.059% active; inhibition, % at 5.17 µM; HEK293T DAGLB membrane lysate, EnzChek fluorogenic substrate; Diacylglycerol lipase-beta (Homo sapiens), Q8NCG7; in the data active = inhibition above about 34%
MPTP block – mitochondrial permeability transition pore inhibitors, primary screen, biochemical, isolated mouse mitochondria, absorbance | inhibition, % at 10 µM | Ca2+ swelling absorbance, 30 min | AID 602449, 2012 | 360,000 tested, 1.4% active;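 active = inhibition of 50% or more, scaled per plate between neutral and stimulator controls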
GPR7 antagonist – GPR7 receptor antagonists, primary screen, cell-based, fluorescence, single concentration | AID 1861, 2009 | inhibition, % at 4.4 µM | 290,000 tested, 1.1% active | GPR7-expressing cells, fluorescence antagonist assay; in the data active = inhibition above about 16%, passing the limit was not always enough;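 note: cells stimulated with the agonist NPW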
Target sequence (P48145 whole entry, looked up): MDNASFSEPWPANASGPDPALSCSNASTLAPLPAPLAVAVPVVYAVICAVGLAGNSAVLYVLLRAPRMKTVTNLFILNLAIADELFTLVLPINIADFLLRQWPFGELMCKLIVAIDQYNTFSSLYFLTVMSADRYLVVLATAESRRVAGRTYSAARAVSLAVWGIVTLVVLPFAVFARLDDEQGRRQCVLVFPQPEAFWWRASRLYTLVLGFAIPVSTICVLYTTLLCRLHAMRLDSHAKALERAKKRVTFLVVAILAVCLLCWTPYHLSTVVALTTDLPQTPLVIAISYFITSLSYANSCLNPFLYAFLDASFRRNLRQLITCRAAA
TAAR1 antag – human TAAR1 antagonists, primary screen, Fluo-8 calcium fluorescence, CHO RD-HGA16 cells; Trace amine-associated receptor 1 (Homo sapiens), Q96RJ0; antagonist; inhibition, % at 3 µM; 360,000 tested, 1.5% active;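 active = inhibition above a per-plate cutoff, the mean inhibition of test compounds on that plate plus 3 SD, cut at about 49% in these data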
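test system = CHO RD-HGA16 cells bearing hTAAR1 | replication = singlicate | controls = DMSO-only wells and EC80 β-PEA-stimulated wells | reagent = EC80 β-phenethylamine stimulus | read-out basis = percent inhibition of PEA-evoked calcium signal, max/basal emission ratio | schedule = seeding 17-24 h prior, 75-min 37 °C, 30-min RT dye loading | signal = kinetic Fluo-8 calcium fluorescence measurement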
TAAR1 ag conf – human TAAR1 agonists, retest of hits, confirmation, Fluo-8 calcium fluorescence, CHO RD-HGA16 cells; activation, % at 3 µM; 2,400 tested, 82% active; scaled: DMSO 0%, maximal phenethylamine 100%; shares compounds with TAAR1 agonist;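 active = activation above a cutoff set at the run's mean compound activation plus 3 SD, cut at about 39% in these data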
Ga16 ag counter – nonselective calcium mobilization agonists, CHO-Ga16 cells, counter-screen for hTAAR1 agonist project, cell-based, fluorescence, CHO-Ga16 parental line. AID 651787, 2012. 2,400 tested, 50% active. activation, % at 3 µM. Fluo-8 calcium fluorescence; normalized to maximal ATP response, DMSO zero. shares compounds with TAAR1 agonist;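 active = activation above the run cutoff, the mean activation over all tested wells plus 3 SD, cut at about 12% in these data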
TAAR1 desens – TAAR1 desensitization by agonist hits, confirmation, counter-screen for TAAR1 agonist project, cell-based, fluorescence, tachyphylaxis; shares compounds with TAAR1 agonist; CHO RD-HGA16 hTAAR1, Fluo-8 calcium, beta-PEA response inhibition; inhibition, % at 3 µM; 2,400 tested, 46% active; AID 651951, 2012;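 active = inhibition above the run cutoff, the mean inhibition of all test compounds plus 3 SD, cut at about 49% in these data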;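 note: beta-PEA stimulus applied at its EC80; loss of beta-PEA calcium signal after compound pretreatment read as receptor desensitization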
Ga16 antag count – inhibition of ATP-evoked calcium response in CHO-Ga16 cells, counter-screen for TAAR1 agonist project, cell-based, fluorescence | shares compounds with TAAR1 agonist | CHO-Ga16 ATP-induced calcium, Fluo-8 fluorescence | inhibition, % at 3 µM | 2,400 tested, 39% active | AID 651952, 2012;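 active = inhibition above the plate's mean compound inhibition plus 3 SD, computed per plate, cut at about 22% in these data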
Large screens that a line does not name were inactive (follow-up assays come after a bar, where shown).

CC1CCN(C(=O)CCC(=O)Nc2ccc([N+](=O)[O-])cc2)CC1	none (no result: GPR7 antagonist)
O=C(O)c1cccc(NC(=S)NC(=O)c2ccc3ccccc3c2)c1	TAAR1 agonist 72.8 | TAAR1 ag conf inactive | Ga16 ag counter 30.8 | TAAR1 desens inactive | Ga16 antag count inactive
COC(=O)[C@H]1C[C@@]2(O)CN(S(=O)(=O)c3ccc(C)cc3)C[C@@]2(OC(=O)Nc2cccs2)C[C@H]1C(=O)OC	none (no result: GPR7 antagonist)
CCOc1ccc(NS(=O)(=O)c2ccc(C(=O)NCC(c3ccco3)N3CCCC3)cc2)cc1 (centres undefined)	TAAR1 agonist 65 (no result: GPR7 antagonist) | TAAR1 ag conf 83 | Ga16 ag counter 39 | TAAR1 desens inactive | Ga16 antag count 29
Fc1ccccc1-c1nc(-c2ccc(-c3nn[nH]n3)cc2)no1	TAAR1 agonist 51 (no result: GPR7 antagonist) | TAAR1 ag conf inactive | Ga16 ag counter 16 | TAAR1 desens inactive | Ga16 antag count inactive
Cc1ccc(S(=O)(=O)N2C[C@H]3[C@H]4C(=O)N(c5ccccc5)C(=O)[C@H]4CC(=O)[C@H]3[C@@H]2c2cccc3ccccc23)cc1	none (no result: DAGLB inhibitor, GPR7 antagonist)
CCOC(=O)c1cccc(Nc2nc(-c3cccnc3)nc3ccccc23)c1	none
COc1ccc(NS(=O)(=O)c2ccc(C(=O)N3CCC(C)CC3)cc2)cc1	TAAR1 agonist 91 (no result: GPR7 antagonist) | TAAR1 ag conf 76 | Ga16 ag counter 40 | TAAR1 desens inactive | Ga16 antag count 26
c1ccc(COc2ncnc3c2ncn3CCCNCC(c2ccccc2)c2ccccc2)cc1	none (no result: GPR7 antagonist)
COC(=O)[C@]12C[C@H](CC(=O)NCc3ccc(C)o3)C(=O)N(CCC3=CCCCC3)C1=C[C@H](COCc1ccccc1)O[C@@H]2C	none (no result: DAGLB inhibitor, MPTP block, GPR7 antagonist)
CCCC(=O)NC(=S)Nc1ccccc1N1CCOCC1	none
Cc1ccc2c(c1)[C@H]1[C@H](CO2)[C@H](c2ccccc2)[C@]2(C)C(=O)N(Cc3ccc(F)cc3)CC(=O)N12	TAAR1 agonist 62 (no result: GPR7 antagonist) | TAAR1 ag conf inactive | Ga16 ag counter 19 | TAAR1 desens inactive | Ga16 antag count inactive
CCOC(=O)c1c(NC(=O)C(C)N2CCN(C(=O)c3ccco3)CC2)sc2c1CCCC2 (centres undefined)	TAAR1 agonist 84.3, TAAR1 antag 87.0 | TAAR1 ag conf 42.2 | Ga16 ag counter 36.6 | TAAR1 desens 70.8 | Ga16 antag count 58.8
CN(Cc1ccccc1)C(=O)CN1CCN(S(=O)(=O)c2ccccc2F)CC1	none (no result: GPR7 antagonist)
COc1nc(NC(C)(C)C)nc(Oc2ccc(=O)n(-c3ccccc3)n2)n1	none
Cc1oc(-c2ccccc2)nc1CS(=O)CC(=O)N1CCc2ccccc2C1 (centres undefined)	TAAR1 agonist 56 | TAAR1 ag conf 91 | Ga16 ag counter inactive | TAAR1 desens inactive | Ga16 antag count inactive
N/C(Cc1cccc2ccccc12)=N\OC(=O)c1ccccc1F	TAAR1 agonist 70.1 | TAAR1 ag conf 80.8 | Ga16 ag counter inactive | TAAR1 desens inactive | Ga16 antag count inactive
CC(C)(C)C(=O)N1CCN(c2ccc([N+](=O)[O-])cc2Cl)CC1	none
CNC(=S)NNC(=O)Cc1ccc(OC)cc1	none
C(=C\c1ccccc1)/C=N/n1cnnc1	none
CC(C)N1C(=O)S/C(=C\c2ccc(-c3ccc(Cl)c(C(=O)O)c3)o2)C1=O	none
Cc1ccccc1NC(=O)Nc1cc(-c2ccccc2)nn1C	none
N#C/C(=C\c1ccccn1)c1nc2ccccc2s1	TAAR1 agonist 72, GPR7 antagonist 21, TAAR1 antag 75 | TAAR1 ag conf inactive | Ga16 ag counter 29 | TAAR1 desens inactive | Ga16 antag count 53
Cc1[nH]nc2c1C(c1ccc(Br)cc1)N(c1ccccc1)C2=O (centres undefined)	none (no result: DAGLB inhibitor, MPTP block, GPR7 antagonist)
Cc1ccccc1C(=O)c1cccn1CC(=O)NCc1ccccc1Cl	TAAR1 agonist 50 | TAAR1 ag conf inactive | Ga16 ag counter inactive | TAAR1 desens inactive | Ga16 antag count inactive
CCCc1c(Cc2cccc(F)c2)ncn1CCc1ccccc1OC	TAAR1 agonist 50 (no result: DAGLB inhibitor, MPTP block, GPR7 antagonist) | TAAR1 ag conf 79 | Ga16 ag counter 14 | TAAR1 desens 61 | Ga16 antag count inactive
Nc1ccc(CSc2ccccc2)cc1	none (no result: GPR7 antagonist)
CN(C)c1cccc2c(S(=O)(=O)NCC3CCN(C(=O)C(=O)c4cc5ccccc5o4)CC3)cccc12	none (no result: DAGLB inhibitor, MPTP block, GPR7 antagonist)
COc1ccc2nc3n(c(=O)c2c1)-c1ccccc1C(=O)NC3Cc1ccccc1 (centres undefined)	none (no result: DAGLB inhibitor, MPTP block, GPR7 antagonist)
Cc1c(C(=O)N2CCCCC2)c(S(=O)(=O)NCCc2ccccc2)c(C)n1C	none
O=C(CNCC1CCCCC1)Nc1ccc(OC(F)(F)F)cc1	TAAR1 agonist 74.1 | TAAR1 ag conf 76.4 | Ga16 ag counter 50.7 | TAAR1 desens 49.2 | Ga16 antag count 32.5
O=[N+]([O-])c1cc(/C=N/n2c(-c3ccncc3)n[nH]c2=S)ccc1Cl	TAAR1 agonist 52 | TAAR1 ag conf 98 | Ga16 ag counter 19 | TAAR1 desens inactive | Ga16 antag count inactive
O=C(Nc1ccncc1)Nc1ccc(F)cc1F	TAAR1 agonist 47 | TAAR1 ag conf 71 | Ga16 ag counter inactive | TAAR1 desens inactive | Ga16 antag count inactive
CC(=O)NCCOc1cccc2ccccc12	none
CCOc1ccc(N2C(=O)CC(NCc3ccc(S(N)(=O)=O)cc3)C2=O)cc1 (centres undefined)	TAAR1 agonist 45 | TAAR1 ag conf inactive | Ga16 ag counter inactive | TAAR1 desens inactive | Ga16 antag count inactive
c1ccc(CC2CCCNC2)cc1 (centres undefined)	TAAR1 agonist 43.7 | TAAR1 ag conf 60.9 | Ga16 ag counter inactive | TAAR1 desens inactive | Ga16 antag count inactive
